The values that follow come from publication PMC5856607 (Journal of pharmaceutical sciences, 2017).

Read-outs that look alike come from different tables or passages of the source.

Data set [1] concerns Caco-2 cells. It is filed as in vitro ADME, human. To be noted: for total CDF production, % of the CDFDA dose / fraction of CDF present in the apical compartment: mean ± standard deviation; for fraction of CDF in the basolateral compartment / fraction of CDF in the cell compartment at 120-minutes: average.
For data set [2], the system named is Caco-2 cells. It is filed as in vitro ADME, human. To be noted: for model predicted effect on CDF clearance across the apical membrane: co-exposure with agent; for β-adjustment factor for enhancement of basolateral membrane clearance (Clcdf,bl), estimate (% RSE): Equation 2, agent 10, 30, 100 μM; for Clhydrolysis, intracellular hydrolysis of CDFDA, parameter estimate (% RSE) / Clcdf,ap, efflux clearance of CDF across the apical membrane, parameter estimate (% RSE) / Clcdf,bl, efflux clearance of CDF across the basolateral membrane, parameter estimate (% RSE): control; for β-adjustment factor for enhancement of CDFDA hydrolysis clearance (Clhydrolysis), estimate (% RSE): Equation 2.

Data set [3] has as its system CDFDA hydrolysis in Caco-2 cell homogenates. As to conditions: cited from earlier work; for effect on CDFDA hydrolysis in Caco-2 cell homogenates: 100 μM.
In data set [4] the test system is Caco-2 cells. To be noted: % of dose, cited from earlier work.
Data set [5] can be described thus: CDFDA hydrolysis in transport buffer. The format is physicochemical. To be noted: 37°C.
Data set [6] concerns Caco-2 cells. In words: CDF transport across Caco-2 monolayers following CDF dosing. The format is in vitro ADME, human. Summed up:
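Caco-2 cells (passages 32–58) were grown 18–24 days on collagen-coated 0.4 μm PTFE Transwells. They were pre-incubated 30 min in pH 7.4 transport buffer with 0.1% DMSO/0.1% ethanol, then given 5 μM CDF apically or basolaterally at 37°C with 150 rpm shaking. CDF was quantified against 7.8–1000 nM standards. Clearance = transport rate/mean initial–final donor concentration. A two-compartment passive paracellular population model was fitted by QRPEM, 13 filters per direction.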
In general terms: Passage across Caco-2 layers is used to estimate intestinal permeability.

Data set [7] has as its system canalicular membrane of rat hepatocytes. To be noted: cited from earlier work.
For data set [8] the following is noted: cited from earlier work.
Data set [9] concerns Caco-2 cells. As to conditions: contemporaneous studies; cited from earlier work.
Setting [10] is: apical 5 μM CDFDA with 100 μM agent.
Setting [11] is: apical 5 μM CDFDA with 100 μM agent, 9 filters.
[12] abbreviates: basolateral 5 μM CDFDA with 100 μM agent.
[13] abbreviates: basolateral 5 μM CDFDA with 100 μM agent, 9 filters.
[14] abbreviates: apical 5 μM CDFDA alone (Control).
Where [15] appears, read: basolateral 5 μM CDFDA alone (Control).
Setting [16] is: basolateral dosing 5 μM CDFDA, 500 simulations.
[17] abbreviates: control experiments, CDFDA dosing.
Where [18] appears, read: apical dosing 5 μM CDFDA, 500 simulations.

`CN(C)C(=O)CCSC(SCCC(=O)O)c1cccc(/C=C/c2ccc3ccc(Cl)cc3n2)c1` (stereo not shown) [MK-571]: in the data set on Caco-2 cells [1] (CDFDA dosing, control approximately 3), the “basolateral to apical dosing CDF flux ratio in the presence of MK-571” value is on record as roughly 0.8. In addition, in the data set with Caco-2 cells [1] (setting [10]), the “AB Donor (apical) CDF at 120 minutes, mean” value (from here on “AB Donor (apical) CDF”) is given as 115 pmoles/well and the “AB Intracellular CDF at 120 minutes, mean” value (from here on “AB Intracellular CDF”) is listed as 15 pmoles/well. Also, the “AB directional CDF flux, mean” value in the data set on Caco-2 cells [1] (setting [11]) is on record as 0.51 pmol/min. In the data set with Caco-2 cells [1] (setting [12]), the “BA Donor (basolateral) CDF at 120 minutes, mean” value (“BA Donor (basolateral) CDF” for short) is reported as 249 pmoles/well and the “BA Intracellular CDF at 120 minutes, mean” value (shortened to “BA Intracellular CDF”) is recorded as 26 pmoles/well. Further, the “BA directional CDF flux, mean” value in the data set on Caco-2 cells [1] (setting [13]) is given as 0.39 pmol/min. Also, the “fold increase of basolateral membrane CDF clearance” value in the data set with Caco-2 cells [2] (100 μM MK-571, the highest concentration evaluated) is given as “up to 2 fold”. The “model predicted effect on CDF clearance across the apical membrane” value in the data set on Caco-2 cells [2] (CDFDA dosing) was “not altered”. Also, the “β-adjustment factor for enhancement of basolateral membrane clearance (Clcdf,bl), estimate (% RSE)” value in the data set on Caco-2 cells [2] (apical CDFDA dosing) was 1.7 × 10^−2 (<0.1). In addition, the “β-adjustment factor for enhancement of basolateral membrane clearance (Clcdf,bl), estimate (% RSE)” value in the data set with Caco-2 cells [2] (basolateral CDFDA dosing) is reported as 2.4 × 10^−2 (0.4). The “effect on CDFDA hydrolysis in Caco-2 cell homogenates” value in [3] is recorded as “no effect”.
Take `CC(C)(C)C(=O)OCOP(=O)(COCCn1cnc2c(N)ncnc21)OCOC(=O)C(C)(C)C` [adefovir dipivoxil]: the figures for the total metabolite production in the data set on Caco-2 cells [4] (apical dosing) and with Caco-2 cells [4] (basolateral dosing) were 93% and 34%, respectively.
Take Glyceollin: in the data set on Caco-2 cells [1] (setting [10]), the “AB Donor (apical) CDF” value is 95 pmoles/well and the “AB Intracellular CDF” value is 15 pmoles/well. In addition, the “AB directional CDF flux, mean” value in the data set with Caco-2 cells [1] (setting [11]) turned out to be 0.63 pmol/min. In the data set on Caco-2 cells [1] (setting [12]), the “BA Donor (basolateral) CDF” value came to 187 pmoles/well and the “BA Intracellular CDF” value was found to be 30 pmoles/well. The “BA directional CDF flux, mean” value in the data set with Caco-2 cells [1] (setting [13]) was 0.53 pmol/min. The “model predicted effect on CDF clearance across the apical membrane” value in the data set on Caco-2 cells [2] (CDFDA dosing) is on record as “no effect on apical membrane clearance”. Besides, the “β-adjustment factor for enhancement of basolateral membrane clearance (Clcdf,bl), estimate (% RSE)” value in the data set on Caco-2 cells [2] (apical CDFDA dosing) is 2.2 × 10^−2 (<0.1). Also, the “β-adjustment factor for enhancement of basolateral membrane clearance (Clcdf,bl), estimate (% RSE)” value in the data set on Caco-2 cells [2] (basolateral CDFDA dosing) was 1.8 × 10^−2 (2.9). In data set [3], the “effect on CDFDA hydrolysis in Caco-2 cell homogenates” value was “no effect”.
For the compound CDF diacetate [CDFDA], in the data set with Caco-2 cells [1] (setting [14]), the “AB Donor (apical) CDF” value came out at 101 pmoles/well and the “AB Intracellular CDF” value is recorded as 29 pmoles/well. Moreover, in the data set with Caco-2 cells [1] (apical 5 μM CDFDA alone (Control), 48 filters), the “AB directional CDF flux, mean” value is listed as 0.28 pmol/min. In addition, the “total CDF production, % of the CDFDA dose” value in the data set with Caco-2 cells [1] (apical dosing) was found to be 6.7 ± 3.10%. Also, in the data set with Caco-2 cells [1] (setting [15]), the “BA Donor (basolateral) CDF” value turned out to be 143 pmoles/well and the “BA Intracellular CDF” value worked out at 83 pmoles/well. The “BA directional CDF flux, mean” value in the data set with Caco-2 cells [1] (basolateral 5 μM CDFDA alone (Control), 48 filters) is reported as 0.81 pmol/min. Also, in the data set with Caco-2 cells [1] (basolateral dosing), the “total CDF production, % of the CDFDA dose” value was 4.3 ± 1.21%. Besides, the “fold larger CDFDA hydrolysis clearance for basolateral versus apical dosing” value in the data set on Caco-2 cells [2] was 1.8 fold. Further, in the data set with Caco-2 cells [2] (apical dosing 5 μM CDFDA), the “Clhydrolysis, intracellular hydrolysis of CDFDA, parameter estimate (% RSE)” value is reported as 8.2 × 10^−4 (<0.1) mL/min. For the same compound, the “Clhydrolysis, bootstrap analysis median (90% confidence interval)” value in the data set with Caco-2 cells [2] (setting [16]) is recorded as 1.6 × 10^−3 (1.2 – 1.9 × 10^−3) mL/min. Also, the “Clhydrolysis, intracellular hydrolysis of CDFDA, parameter estimate (% RSE)” value in the data set with Caco-2 cells [2] (basolateral dosing 5 μM CDFDA) is on record as 1.5 × 10^−3 (0.1) mL/min. Moreover, the “half-life of CDFDA hydrolysis in transport buffer” value in data set [5] was greater than 100 h. Further, the “clearance of CDFDA hydrolysis in transport buffer” value in data set [5] (translated from half-life) came out at 3e-07 mL/min.
A word on the Km: it is the concentration of substrate that gives half-maximal velocity. Take “5 (and 6)-Carboxy-2′,7′-Dichloroflourescein [CDF]”: the “CDF clearance across Caco-2 cells, model based analysis, AB/BA combined, population estimate (RSE,%)” value with Caco-2 cells [6] (5 μM CDF, simultaneous modeling of AB and BA directions) is on record as 1.6 × 10^−5 (11.7) mL/min. Further, in the data set on Caco-2 cells [6] (apical exposure to 5 μM CDF, 5 occasions, 13 filters), the “CDF clearance across Caco-2 cells, model independent analysis, AB, mean (CV,%)” value is on record as 1.6 × 10^−5 (30.3) mL/min. Besides, the “CDF clearance across Caco-2 cells, model based analysis, AB, population estimate (RSE,%)” value with Caco-2 cells [6] (apical exposure to 5 μM CDF, two-compartment model) is on record as 1.3 × 10^−5 (19.0) mL/min. The “CDF clearance across Caco-2 cells, model independent analysis, BA, mean (CV,%)” value with Caco-2 cells [6] (basolateral exposure to 5 μM CDF, 5 occasions, 13 filters) is recorded as 2.1 × 10^−5 (3.3) mL/min. For the same compound, in the data set on Caco-2 cells [6] (basolateral exposure to 5 μM CDF, two-compartment model), the “CDF clearance across Caco-2 cells, model based analysis, BA, population estimate (RSE,%)” value is 2.0 × 10^−5 (10.9) mL/min. Moreover, the “fraction of CDF in the basolateral compartment” value with Caco-2 cells [1] (apical CDFDA dosing) was determined as 1.1%; with Caco-2 cells [1] (basolateral CDFDA dosing), 1.0%. Moreover, the “fraction of CDF in the cell compartment at 120-minutes” value in the data set on Caco-2 cells [1] (apical CDFDA dosing) is given as 1.5%; in the data set on Caco-2 cells [1] (basolateral CDFDA dosing), 1.3%. In addition, the “fraction of CDF present in the apical compartment” value in the data set with Caco-2 cells [1] (apical CDFDA dosing, n = 16 occasions) turned out to be 4.0 ± 2.33%; in the data set with Caco-2 cells [1] (basolateral CDFDA dosing), 1.9 ± 1.24%. The “mean ratio of CDF cell content, basolateral versus apical dosing” value with Caco-2 cells [1] (setting [17]) was 2.9. Besides, the “mean ratio of CDF flux, basolateral versus apical dosing” value in the data set on Caco-2 cells [1] (setting [17]) amounted to 2.9. For the same compound, the “ratio of basolateral to apical dosing transcellular CDF clearance” value in the data set on Caco-2 cells [2] (Equations 3a–b with 3-compartment model estimates) was 2.9. Further, the “simulated intracellular CDF concentration, average” value in the data set with Caco-2 cells [2] (apical CDFDA dosing) is 10 µM; in the data set on Caco-2 cells [2] (basolateral CDFDA dosing), 24 µM. Moreover, the “Clcdf,ap, bootstrap analysis median (90% confidence interval)” value was 2.2 × 10^−5 (1.7 – 2.6 × 10^−5) mL/min with Caco-2 cells [2] (setting [18]) and 8.3 × 10^−5 (7.1 – 10.8 × 10^−5) mL/min in the data set with Caco-2 cells [2] (setting [16]). Also, the “Clcdf,bl, bootstrap analysis median (90% confidence interval)” value with Caco-2 cells [2] (setting [18]) is recorded as 1.3 × 10^−5 (1.2 – 1.4 × 10^−5) mL/min; with Caco-2 cells [2] (setting [16]), 5.1 × 10^−5 (3.8 – 6.7 × 10^−5) mL/min. In addition, the “Clcdf,ap, efflux clearance of CDF across the apical membrane, parameter estimate (% RSE)” value is 8.4 × 10^−5 (<0.1) mL/min in the data set with Caco-2 cells [2] (apical dosing 5 μM CDFDA) and 8.5 × 10^−5 (0.2) mL/min in the data set on Caco-2 cells [2] (basolateral dosing 5 μM CDFDA). Moreover, the “Clcdf,bl, efflux clearance of CDF across the basolateral membrane, parameter estimate (% RSE)” value in the data set on Caco-2 cells [2] (apical dosing 5 μM CDFDA) is reported as 5.6 × 10^−5 (0.1) mL/min; in the data set with Caco-2 cells [2] (basolateral dosing 5 μM CDFDA) it was 5.2 × 10^−5 (0.2) mL/min. Also, the “fold larger apical versus basolateral membrane CDF clearance” value in the data set on Caco-2 cells [2] (following both apical and basolateral dosing) was “approximately 1.5 fold”. The Km was 3 µM in data set [7] (read-out: Km, high affinity state, Sprague-Dawley rats); 9 µM in [7] (read-out: Km, high affinity state, Wistar rats); 192 µM in data set [7] (read-out: Km, low affinity state, Sprague-Dawley rats); 69 µM in data set [7] (read-out: Km, low affinity state, Wistar rats). Also, in [8], the protein binding is on record as 15 – 20%.
`O=c1c(-c2ccc(O)cc2)coc2cc(O)cc(O)c12` [Genistein]: in the data set with Caco-2 cells [1] (setting [10]), the “AB Donor (apical) CDF” value is recorded as 301 pmoles/well and the “AB Intracellular CDF” value is 85 pmoles/well. Also, the “AB directional CDF flux, mean” value with Caco-2 cells [1] (setting [11]) was found to be 1.25 pmol/min. In the data set with Caco-2 cells [1] (setting [12]), the “BA Donor (basolateral) CDF” value worked out at 427 pmoles/well and the “BA Intracellular CDF” value is listed as 134 pmoles/well. Further, in the data set with Caco-2 cells [1] (setting [13]), the “BA directional CDF flux, mean” value came to 2.68 pmol/min. In addition, the “model predicted effect on CDF efflux” value with Caco-2 cells [2] (CDFDA dosing, genistein exposure) is given as “no predicted effects”. In addition, the “β-adjustment factor for enhancement of CDFDA hydrolysis clearance (Clhydrolysis), estimate (% RSE)” value with Caco-2 cells [2] (apical CDFDA dosing) was 6.9 × 10^−3 (<0.1). Besides, the “β-adjustment factor for enhancement of CDFDA hydrolysis clearance (Clhydrolysis), estimate (% RSE)” value in the data set on Caco-2 cells [2] (basolateral CDFDA dosing) was 2.8 × 10^−2 (0.6). Also, the “effect on CDFDA hydrolysis observed in vitro” value in [3] was “stimulation of CDFDA hydrolysis”.
lucifer yellow: the lucifer yellow clearance in the data set with Caco-2 cells [9] is 8.7 ± 0.24 × 10^−5 mL/min.
